Test results: ChEMBL document CHEMBL1143122, “Novel analogs of D-e-MAPP and B13. Part 1: synthesis and evaluation as potential anticancer agents” (Bioorg Med Chem, 2008)

Key:
[1] = test system: U-251; assay: Antiproliferative activity against human U251 cells after 48 hrs; type: functional; settings: U-251, 48 h; for TGI: read-out: Log TGI (converted)
Outline: (§1)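 NCI 60-cell-line screen. Lines grown in RPMI 1640 with 5% fetal bovine serum and 2 mM L-glutamine, plated at 5,000–40,000 cells/well according to doubling time, left 24 h at 37 °C in 5% CO2. Drug stocks in DMSO at 400-fold the top final concentration. Five 10-fold dilutions, 10−4 to 10−8 M, incubated 48 h. Growth read spectrophotometrically as net protein; GI50 taken as 50% reduction.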

[2] = test system: Malme-3M; assay: Antiproliferative activity against human MALME3M cells after 48 hrs; type: functional; settings: for TGI: read-out: Log TGI (converted)
Outline: (§2)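 NCI 60-cell screen. Cells were grown in RPMI 1640 with 5% FBS and 2 mM L-glutamine, then plated at 5,000–40,000 cells/well according to doubling time and preincubated for 24 h at 37 °C in 5% CO2. Compounds were dissolved in DMSO at 400× the top final concentration and tested at five 10-fold dilutions from 10−4 to 10−8 M for 48 h. Growth was read spectrophotometrically; GI50 is 50% net protein reduction.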

[3] = test system: SK-MEL-28; assay: Antiproliferative activity against human SKMEL28 cells after 48 hrs; type: functional; settings: SK-MEL-28, 48 h; for TGI: read-out: Log TGI (converted); outline: as §2
[4] = test system: SK-MEL-5; assay: Antiproliferative activity against human SKMEL5 cells after 48 hrs; type: functional; settings: SK-MEL-5, 48 h; for CC50: read-out: Log LC50 (the source's name) (converted); outline: as §2
[5] = test system: IGROV-1; assay: Antiproliferative activity against human IGROV1 cells after 48 hrs; type: functional; settings: IGROV-1, 48 h; for TGI: read-out: Log TGI (converted); outline: as §2
[6] = test system: OVCAR-4; assay: Antiproliferative activity against human OVCAR4 cells after 48 hrs; type: functional; settings: OVCAR-4, 48 h; for TGI: read-out: Log TGI (converted); outline: as §2
[7] = test system: OVCAR-5; assay: Antiproliferative activity against human OVCAR5 cells after 48 hrs; type: functional; settings: OVCAR-5, 48 h; for CC50: read-out: Log LC50 (the source's name) (converted); for TGI: read-out: Log TGI (converted); outline: as §2
[8] = test system: OVCAR-8; assay: Antiproliferative activity against human OVCAR8 cells after 48 hrs; type: functional; settings: OVCAR-8, 48 h; for TGI: read-out: Log TGI (converted); outline: as §2
[9] = test system: 786-0; assay: Antiproliferative activity against human 786-0 cells after 48 hrs; type: functional; settings: 786-0, 48 h; for CC50: read-out: Log LC50 (the source's name) (converted); for TGI: read-out: Log TGI (converted); outline: as §2
[10] = test system: ACHN; assay: Antiproliferative activity against human ACHN cells after 48 hrs; type: functional; settings: for CC50: read-out: Log LC50 (the source's name) (converted); for TGI: read-out: Log TGI (converted); outline: as §2
[11] = test system: UO-31; assay: Antiproliferative activity against human UO31 cells after 48 hrs; type: functional; settings: UO-31, 48 h; for TGI: read-out: Log TGI (converted); outline: as §1
[12] = Antiproliferative activity against human NCI-ADR-RES cells after 48 hrs; type: functional; settings: for TGI: read-out: Log TGI (converted); outline: as §2
[13] = test system: MDA-MB-231; assay: Antiproliferative activity against human MDA-MB-231 cells after 48 hrs; type: functional; settings: MDA-MB-231, 48 h; for TGI: read-out: Log TGI (converted); outline: as §2
[14] = test system: Hs-578T; assay: Antiproliferative activity against human HS578T cells after 48 hrs; type: functional; settings: for TGI: read-out: Log TGI (converted); outline: as §2
[15] = test system: BT-549; assay: Antiproliferative activity against human BT549 cells after 48 hrs; type: functional; settings: BT-549, 48 h; for TGI: read-out: Log TGI (converted); outline: as §2
[16] = test system: HOP-92; assay: Antiproliferative activity against human HOP92 cells after 48 hrs; type: functional; settings: HOP-92, 48 h; for TGI: read-out: Log TGI (converted); outline: as §2
[17] = test system: NCI-H23; assay: Antiproliferative activity against human NCI-H23 cells after 48 hrs; type: functional; settings: NCI-H23, 48 h; for CC50: read-out: Log LC50 (the source's name) (converted); for TGI: read-out: Log TGI (converted); outline: as §2
[18] = test system: NCI-H460; assay: Antiproliferative activity against human NCI-H460 cells after 48 hrs; type: functional; settings: NCI-H460, 48 h; for TGI: read-out: Log TGI (converted); outline: as §2
[19] = test system: COLO 205; assay: Antiproliferative activity against human COLO205 cells after 48 hrs; type: functional; settings: COLO 205, 48 h; for TGI: read-out: Log TGI (converted); outline: as §2
[20] = test system: SF-268; assay: Antiproliferative activity against human SF268 cells after 48 hrs; type: functional; settings: SF-268, 48 h; for TGI: read-out: Log TGI (converted); outline: as §2
[21] = test system: SF-539; assay: Antiproliferative activity against human SF539 cells after 48 hrs; type: functional; settings: SF-539, 48 h; for TGI: read-out: Log TGI (converted); outline: as §2
[22] = test system: SNB-75; assay: Antiproliferative activity against human SNB75 cells after 48 hrs; type: functional; settings: SNB-75, 48 h; for CC50: read-out: Log LC50 (the source's name) (converted); for TGI: read-out: Log TGI (converted); outline: as §2
[23] = test system: MCF7; assay: Drug level in human MCF7 cells at 10 uM per 10^6 cells after 0.5 hrs; type: ADME, cell-based; settings: mcf7, 0.5 h
Outline: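 MCF7 cells kept in RPMI 1640 with 10% fetal calf serum at 37 °C, 5% CO2, then treated with 10 μM analog. Intracellular analog measured over time by HPLC-MS in positive-ion MRM mode. Quantified against calibration curves made by spiking an artificial matrix with standards plus internal standard, using analyte/IS peak-area ratios and linear regression. Reported as pmol per 1×10^6 cells.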

[24] = Antiproliferative activity against human HL60(TB) cells after 48 hrs; type: functional, HL-60(TB); settings: HL-60, 48 h; for TGI: read-out: Log TGI (converted)
Outline: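 NCI 60-line panel screen: cells grown in RPMI 1640 with 5% fetal bovine serum and 2 mM L-glutamine, plated at 5,000–40,000 cells/well by doubling time, and preincubated 24 h at 37 °C in 5% CO2. Drugs were solubilised in DMSO at 400-fold the final maximum and tested at five 10-fold dilutions from 10−4 to 10−8 M for 48 h. Net protein was read spectrophotometrically, and the concentration giving 50% reduction was reported as log10 GI50.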

[25] = test system: K562; assay: Antiproliferative activity against human K562 cells after 48 hrs; type: functional; settings: K562, 48 h; for TGI: read-out: Log TGI (converted); outline: as §2
[26] = test system: MOLT-4; assay: Antiproliferative activity against human MOLT4 cells after 48 hrs; type: functional; settings: MOLT-4, 48 h; for TGI: read-out: Log TGI (converted); outline: as §2
[27] = Antiproliferative activity against human […] cells after 48 hrs; type: functional; settings: for TGI: read-out: Log TGI (converted); outline: as §2
[28] = read-out: Log LC50 (the source's name) (converted)

CCCCCCCCCCCCCCN[C@H](C)[C@@H](O)c1ccccc1.Cl
GI50 [1]: 1.86 µM
CC50 [1, 28]: 5.89 µM
TGI [1]: 3.31 µM
GI50 [2]: 1.95 µM
LC50 [2]: 6.03 µM
TGI [2]: 3.39 µM
GI50 [3]: 1.86 µM
LC50 [3]: 5.75 µM
TGI [3]: 3.24 µM
CC50 [4]: 100 µM
GI50 [5]: 1.62 µM
LC50 [5]: 5.75 µM
TGI [5]: 3.09 µM
GI50 [6]: 2.14 µM
LC50 [6]: 6.76 µM
TGI [6]: 3.8 µM
GI50 [7]: 2 µM
CC50 [7]: 6.17 µM
TGI [7]: 3.47 µM
GI50 [8]: 1.82 µM
TGI [8]: 3.8 µM
GI50 [9]: 1.74 µM
CC50 [9]: 5.75 µM
TGI [9]: 3.16 µM
GI50 [10]: 1.86 µM
CC50 [10]: 5.89 µM
TGI [10]: 3.31 µM
GI50 [11]: 1.74 µM
LC50 [11]: 5.89 µM
TGI [11]: 3.24 µM
GI50 [12]: 1.82 µM
TGI [12]: 3.55 µM
GI50 [13]: 1.74 µM
LC50 (50% lethal concentration) [13]: 6.46 µM
TGI [13]: 3.39 µM
GI50 [14]: 2.51 µM
LC50 [14]: 46.8 µM
TGI [14]: 5.5 µM
GI50 [15]: 1.12 µM
LC50 [15]: 5.01 µM
TGI [15]: 2.4 µM
GI50 [16]: 1.55 µM
LC50 [16]: 5.89 µM
TGI [16]: 3.02 µM
GI50 [17]: 2.14 µM
CC50 [17]: 7.94 µM
TGI [17]: 4.07 µM
GI50 [18]: 1.78 µM
CC50 [18, 28]: 6.17 µM
TGI [18]: 3.31 µM
GI50 [19]: 1.91 µM
CC50 [19, 28]: 6.17 µM
TGI [19]: 3.39 µM
GI50 [20]: 1.78 µM
LC50 [20]: 6.76 µM
TGI [20]: 3.47 µM
GI50 [21]: 1.35 µM
LC50 [21]: 5.5 µM
TGI [21]: 2.69 µM
GI50 [22]: 2.09 µM
CC50 [22]: 7.08 µM
TGI [22]: 3.89 µM
Drug uptake [23]: 3600 pmol
GI50 [24]: 0.0871 µM
LC50 [24]: 6.61 µM
TGI [24]: 2.51 µM
GI50 [25]: 1.41 µM
LC50 [25]: 5.62 µM
TGI [25]: 2.82 µM
GI50 [26]: 0.871 µM
LC50 [26]: 4.9 µM
TGI [26]: 2.19 µM
GI50 [27]: 1.62 µM
LC50 [27]: 6.03 µM
TGI [27]: 3.09 µM

CCCCCCCCCCCCCCN[C@H](CO)[C@H](O)c1ccc([N+](=O)[O-])cc1.Cl
GI50 [1]: 1.86 µM
TGI [1]: 3.47 µM
GI50 [2]: 2.45 µM
LC50 [2]: 9.55 µM
TGI [2]: 4.9 µM
GI50 [3]: 1.91 µM
LC50 [3]: 6.03 µM
TGI [3]: 3.39 µM
GI50 [4]: 2.45 µM
CC50 [4]: > 100 µM
TGI ([4]; read-out: Log TGI (converted)): 7.08 µM
GI50 [5]: 1.91 µM
TGI [5]: 3.63 µM
GI50 [6]: 1.91 µM
LC50 [6]: 6.76 µM
TGI [6]: 3.55 µM
GI50 [7]: 3.72 µM
CC50 [7]: 72.4 µM
TGI [7]: 14.1 µM
GI50 [8]: 2.29 µM
CC50 [8, 28]: > 100 µM
TGI [8]: 5.62 µM
GI50 [9]: 1.62 µM
CC50 [9]: 5.75 µM
TGI [9]: 3.09 µM
GI50 [10]: 1.86 µM
CC50 [10]: 6.17 µM
TGI [10]: 3.39 µM
GI50 [11]: 4.27 µM
LC50 [11]: 87.1 µM
TGI [11]: 18.6 µM
GI50 [12]: 2.04 µM
LC50 [12]: 8.91 µM
TGI [12]: 4.27 µM
GI50 [13]: 2 µM
LC50 (50% lethal concentration) [13]: 7.76 µM
TGI [13]: 3.89 µM
GI50 [14]: 2.09 µM
LC50 [14]: 100 µM
TGI [14]: 5.25 µM
GI50 [15]: 1.51 µM
LC50 [15]: 5.62 µM
TGI [15]: 2.88 µM
GI50 [16]: 1.26 µM
LC50 [16]: 6.17 µM
TGI [16]: 2.75 µM
GI50 [17]: 14.5 µM
CC50 [17]: 83.2 µM
TGI [17]: 34.7 µM
GI50 [18]: 1.91 µM
TGI [18]: 3.55 µM
GI50 [19]: 1.78 µM
TGI [19]: 3.55 µM
GI50 [20]: 2.09 µM
LC50 [20]: > 100 µM
TGI [20]: 4.9 µM
GI50 [21]: 1.66 µM
LC50 [21]: 6.03 µM
TGI [21]: 3.16 µM
GI50 [22]: 3.98 µM
CC50 [22]: 60.3 µM
TGI [22]: 26.9 µM
Drug uptake [23]: 3600 pmol
GI50 [24]: 2.04 µM
LC50 [24]: 15.1 µM
TGI [24]: 4.79 µM
GI50 [25]: 1.86 µM
LC50 [25]: 7.76 µM
TGI [25]: 3.8 µM
GI50 [26]: 1.62 µM
LC50 [26]: 7.59 µM
TGI [26]: 3.55 µM
GI50 [27]: 2 µM
LC50 [27]: 8.91 µM
TGI [27]: 4.27 µM
